For two compounds, Activity, Drug uptake and IC50 results are on record in ChEMBL document CHEMBL4219076, “Synthesis, spectroscopic studies and biological evaluation of acridine derivatives: The role of aggregation on the photodynamic efficiency” (Bioorg Med Chem Lett, 2018).

For orientation: pIC50 means the IC50 on a negative log10 scale, so that one unit is a factor of ten.

In data set [1] the test system is Hep 3B2. The data set is described as follows: Photocytotoxicity in human Hep3B cells assessed as cell damage at 10 uM preincubated for 1 hr followed by 365 nanometer UV light irradiation for 3 mins by propidium iodide staining based confocal fluorescence laser scanning microscopic method. In kind it is functional. The method in brief:
(§1)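 Hep3B cells, 30.000 cells/well, exposed to photosensitizer ([…] as printed) for 1 h, then irradiated with a 365 nm UV lamp, 6 W, for 3 min. Damaged or dead cells stained with propidium iodide (1 mM as printed) and imaged by confocal laser scanning microscopy, ex 488 nm, em 500–700 nm. Irradiated control wells received no photosensitizer.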

Data set [2] concerns HUVEC. Put plainly: Cytotoxicity against HUVEC assessed as reduction in cell viability at 1 to 20 uM after 3 hrs under dark condition by MTT assay. The data set is classed as functional, cell-based. The conditions noted are these: Homo sapiens. (Formazan colour is commonly taken as a measure of viable cells.)
The nature of data set [3]: Induction of singlet oxygen production in H2O upon irradiation of 365 nanometer light assessed as oxygenation of 1,5-DHN by measuring quantum yield at 33 uM by UV-Visible spectroscopic method. The data set is classed as functional. The method in brief:
(§2)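 Singlet oxygen generation was followed by oxygenation of 1,5-dihydroxynaphthalene to juglone. Sensitizer solutions were irradiated in quartz cuvettes with 365 nm light.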

Data set [4] is described as follows: Self-aggregating property assessed as diameter of nanostructure by DLS method. In kind it is physicochemical.
A short description of data set [5]: Induction of singlet oxygen production in 50% H2O/CH3CN mixture upon irradiation of 365 nanometer light assessed as oxygenation of 1,5-DHN by UV-Visible spectroscopic method. The data set is classed as functional. The method, boiled down: as §2
Data set [6] has as its system Hep 3B2. Put plainly: Photocytotoxicity in human Hep3B cells assessed as cell damage at 20 uM preincubated for 1 hr followed by 365 nanometer UV light irradiation for 3 mins by propidium iodide/Hoechst 33342 staining based static cytometry coupled fluorescence microscopic method (reference value: 1.25%). In kind it is functional. The method in brief: (§3)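 Hep3B cells exposed to photosensitizer for 1 h, then irradiated at 365 nm for 3 min. PI-positive cells were quantified by fluorescence microscopy coupled with static cytometry and expressed as percentage of cells, with untreated cells as reference.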

The subject of data set [7] is Hep 3B2. The data set is described as follows: Cytotoxicity against human Hep3B cells assessed as reduction in cell viability at 1 to 20 uM after 24 hrs under dark condition by MTT assay. The data set is classed as functional, cell-based.
Data set [8] in a line: Induction of singlet oxygen production in 90% H2O/CH3CN mixture upon irradiation of 365 nanometer light assessed as oxygenation of 1,5-DHN by UV-Visible spectroscopic method. In kind it is functional. The method, boiled down:
as §2

For data set [9], the system named is HUVEC. Put plainly: Cytotoxicity against HUVEC assessed as reduction in cell viability at 1 to 20 uM incubated for 3 hrs followed by incubation in compound free medium for 21 hrs under dark condition by MTT assay. The data set is classed as functional, cell-based. Conditions: Homo sapiens.
Data set [10] is described as follows: Induction of singlet oxygen production in CH3CN upon irradiation of 365 nanometer light assessed as oxygenation of 1,5-DHN by measuring quantum yield at 33 uM by UV-Visible spectroscopic method. The data set is classed as functional. The method, boiled down:
as §2

Data set [11] has as its system Hep 3B2. Put plainly: Cytotoxicity against human Hep3B cells assessed as reduction in cell viability at 1 to 20 uM incubated for 3 hrs followed by incubation in compound free medium for 21 hrs under dark condition by MTT assay. The data set is classed as functional, cell-based.
Data set [12] in a line: Dark toxicity in human Hep3B cells assessed as cell damage at 20 uM after 1 hr by propidium iodide/Hoechst 33342 staining based static cytometry coupled fluorescence microscopic method (reference value: 1.25%). The conditions noted are these: hep 3b2, 1 h.
A short description of data set [13]: Drug uptake in human Hep3B cell nuclear membrane at 10 uM after 1 hr by Draq5 staining based bright field microscopic method. The data set is classed as ADME, cell membranes. Conditions: hep 3b2, 1 h.
A short description of data set [14]: Drug uptake in human Hep3B cell mitochondria at 10 uM after 1 hr by Draq5 staining based bright field microscopic method. The data set is classed as ADME. The conditions noted are these: hep 3b2, 1 h.
In data set [15] the test system is HUVEC. The data set is described as follows: Cytotoxicity against HUVEC assessed as cell viability at 1 to 20 uM after 3 hrs under dark condition by MTT assay relative to control. In kind it is functional, Homo sapiens.
Data set [16] deals with HUVEC. Put plainly: Cytotoxicity against HUVEC assessed as cell viability at 1 to 20 uM after 24 hrs under dark condition by MTT assay relative to control. In kind it is functional, Homo sapiens.
A short description of data set [17]: Self-aggregating property assessed as diameter of nanostructure by transmission electron microscopic method. The data set is classed as physicochemical.
Data set [18] has as its system Hep 3B2. Put plainly: Photocytotoxicity in human Hep3B cells assessed as cell damage preincubated for 1 hr followed by 365 nanometer UV light irradiation for 3 mins by propidium iodide staining based confocal fluorescence laser scanning microscopic method. The data set is classed as functional. The method, boiled down:
as §1

Data set [19] has as its system Hep 3B2. Put plainly: Photocytotoxicity in human Hep3B cells assessed as cell damage preincubated for 1 hr followed by 365 nanometer UV light irradiation for 3 mins by propidium iodide/Hoechst 33342 staining based static cytometry coupled fluorescence microscopic method. In kind it is functional. The method in brief: as §3
The test system of data set [20] is HUVEC. The data set is described as follows: Cytotoxicity against HUVEC assessed as reduction in cell viability after 3 hrs under dark condition by MTT assay. The data set is classed as functional, cell-based. Conditions: Homo sapiens.
The test system of data set [21] is Hep 3B2. The data set is described as follows: Cytotoxicity against human Hep3B cells assessed as reduction in cell viability after 3 hrs under dark condition by MTT assay. In kind it is functional, cell-based.
Data set [22] is described as follows: Drug uptake in human Hep3B cell endoplasmic reticulum at 10 uM after 1 hr by Draq5 staining based bright field microscopic method. In kind it is ADME, subcellular. The conditions noted are these: hep 3b2, 1 h.
A short description of data set [23]: Drug uptake in human Hep3B cell lysosome at 10 uM after 1 hr by Draq5 staining based bright field microscopic method. The data set is classed as ADME, subcellular. Conditions: hep 3b2, 1 h.
The nature of data set [24]: Self-aggregating property assessed as diameter of nanostructure by scanning electron microscopic method. The data set is classed as physicochemical.

pIC50: −log10 of the molar value. Calls of active or inactive are those of the source. No cut-off for these calls is given here.

For the compound `CCCNC(=O)[C@@H](NC(=O)c1c2ccccc2nc2ccccc12)C(C)C`, the result (in the data set with Hep 3B2 [1]; in data set [5]; in data set [8]) was Active. Besides, the outcome with HUVEC [2], in the data set on Hep 3B2 [7], in the data set with HUVEC [9] and with Hep 3B2 [11] was inactive. Besides, the Activity in [3] was 0.263; in data set [4] it was “Not Active”; in the data set with Hep 3B2 [6], 8.7%; in data set [10], 0.97; in data set [12], 3.38%.

Turning to `CC(C)[C@H](NC(=O)c1c2ccccc2nc2ccccc12)C(=O)NCCCCCCCCNC(=O)[C@@H](NC(=O)c1c2ccccc2nc2ccccc12)C(C)C`, the Drug uptake entry in [13] was “Active”; in data set [14] it was “Not Active”; in [22], “Not Active”; in [23] it was “Not Active”. Also, the Activity with HUVEC [15] is 46%; in the data set with HUVEC [16] it was 27%; in data set [17], 135 nm; in data set [3] it was 0.01; in [4], 122 nm; in [10], 0.96. Besides, the Activity result is “Dose-dependent effect” with HUVEC [20], “Dose-dependent effect” with Hep 3B2 [21] and 93 nm in [24]. The outcome (in data set [5]; in data set [8]; with Hep 3B2 [18]; in the data set on HUVEC [9]; in the data set with Hep 3B2 [19]; in the data set with Hep 3B2 [11]) was inactive. In the data set on Hep 3B2 [7], the result was Active. Further, the negative-log IC50 (pIC50) in the data set on HUVEC [20] was 4.73; with Hep 3B2 [21], 4.53.
